# Measurements published in ChEMBL document CHEMBL4251718, “Isolation of Imaqobactin, an Amphiphilic Siderophore from the Arctic Marine Bacterium Variovorax Species RKJM285” (J Nat Prod, 2018).
# Calls of active or inactive are those of the source. The calls are words filed in the database; no cut-off is given here.
# Legend:
# [1] = Metal chelating activity assessed as V3+-compound complex formation after 1 hr by LC-HRMS analysis
# Summary of the method: (§1)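 500 μg of ligand was dissolved in 1 mL PBS (pH 7.5) and stirred with excess (15 mg) AlCl3, AuCl3 or VCl3 at room temperature for 1 h. Samples went through C18 SPE with a water wash and MeOH elution, were dried, and were redissolved at 500 μg mL−1 in MeOH. Complexes were detected by C18 LC-HRMS using a water/acetonitrile 0.1% formic acid gradient.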
# [2] = Metal chelating activity assessed as Al3+-compound complex formation after 1 hr by LC-HRMS analysis; summary of the method: as §1
# [3] = Metal chelating activity assessed as Au3+-compound complex formation after 1 hr by LC-HRMS analysis; summary of the method: as §1
# [4] = system: Vero; experiment: Cytotoxicity against African green monkey Vero cells after 24 hrs by alamar blue assay; format: cell-based; details: chlorocebus sabaeus
# Summary of the method: (§2)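 Cytotoxicity was measured with Alamar blue. Fluorescence (ex 560/12, em 590 nm) was read at time zero and 4 h after Alamar blue addition, and IC50 values were calculated from these readings. The free ligand and its Fe(III) and Ga(III) complexes were tested.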
# [5] = system: Keratinocyte; experiment: Cytotoxicity against human epidermal keratinocytes after 24 hrs by alamar blue assay; summary of the method: as §2
# [6] = system: Staphylococcus aureus; experiment: Antibacterial activity against methicillin-resistant Staphylococcus aureus ATCC 33591 after 22 hrs by microbroth dilution method; format: functional, organism-based; details: ATCC 33591, 22 h
# Summary of the method: (§3)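 CLSI broth microdilution, run in triplicate. OD600 was read at time zero and again after 22 h at 37 °C, and percent growth inhibition was calculated from these readings. The free ligand and its Fe(III) and Ga(III) complexes were tested.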
# [7] = system: Enterococcus faecium; experiment: Antimicrobial activity against vancomycin-resistant Enterococcus faecium EF379 after 22 hrs by micro broth dilution assay; format: functional, organism-based; details: EF379, 22 h; summary of the method: as §3
# [8] = system: Staphylococcus warneri; experiment: Antimicrobial activity against Staphylococcus warneri ATCC 17917 after 22 hrs by micro broth dilution assay; format: functional, organism-based; details: ATCC 17917, 22 h; summary of the method: as §3
# [9] = system: Proteus vulgaris; experiment: Antimicrobial activity against Proteus vulgaris ATCC 12454 after 22 hrs by micro broth dilution assay; format: functional, organism-based; details: ATCC 12454, 22 h; summary of the method: as §3
structure (smiles),measurement,setting,value
CCCCCCCCCCCC(=O)NC(CCCN(O)C=O)C(O)C(C)C(=O)N[C@@H](CO)C(=O)N[C@@H]1CCCN(O)C(=O)CC(C)OC(=O)[C@H]([C@@H](O)C(=O)O)NC(=O)[C@H]([C@@H](C)O)NC1=O (some centres undefined),Activity,[1],Active
same,Activity,[2],Active
same,Activity,[3],Active
same,Activity,[4],Non-Toxic
same,Activity,[5],Non-Toxic
same,IC50,[6],35 µM
same,IC50,[7],11 µM
same,IC50,[8],28 µM
same,IC50,[9],14 µM
